# Measured values: the M2OR odorant receptor database
# Legend:
# Settings in all cases: stereoisomer not certain
# O5AN1 = tested on: T1, O5AN1
# T1 sequence (whole entry): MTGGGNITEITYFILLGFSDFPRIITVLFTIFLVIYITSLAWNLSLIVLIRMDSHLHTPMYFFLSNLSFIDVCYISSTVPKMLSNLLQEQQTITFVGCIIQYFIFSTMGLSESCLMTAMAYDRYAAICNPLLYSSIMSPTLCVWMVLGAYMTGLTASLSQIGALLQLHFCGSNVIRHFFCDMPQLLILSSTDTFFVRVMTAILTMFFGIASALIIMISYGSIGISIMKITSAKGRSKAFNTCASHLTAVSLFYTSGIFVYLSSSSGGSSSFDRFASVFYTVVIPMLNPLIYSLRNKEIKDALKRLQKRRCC
# Method in brief: (§1)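 Values were gathered from published papers (main text and supplementary material), with extra details requested from the original authors when needed, and checked for typos and inconsistencies. Each receptor–molecule pair is called responsive (active) if the original authors judged the measured signal statistically different from baseline, and non-responsive (inactive) otherwise. Assay methods varied by source, often transient mammalian cell-line luciferase assays. Recorded details include cell line, G-protein, co-transfected protein and tags.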
# OR10A2 (Homo sapiens) = biological target: T2, OR10A2 (Homo sapiens) (UniProt Q9H208)
# T2 sequence (whole entry): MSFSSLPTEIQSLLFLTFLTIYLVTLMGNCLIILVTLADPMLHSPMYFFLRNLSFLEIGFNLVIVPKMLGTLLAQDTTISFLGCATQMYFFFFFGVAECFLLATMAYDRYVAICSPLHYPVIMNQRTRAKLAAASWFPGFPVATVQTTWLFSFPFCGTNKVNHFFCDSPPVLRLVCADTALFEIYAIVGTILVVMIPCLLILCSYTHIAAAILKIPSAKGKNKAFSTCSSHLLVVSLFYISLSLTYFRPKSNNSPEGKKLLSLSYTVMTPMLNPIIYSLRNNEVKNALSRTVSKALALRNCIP
# Method in brief: as §1
# OR10A4 (Homo sapiens) = biological target: T3, OR10A4 (Homo sapiens) (UniProt Q9H209)
# T3 sequence (whole entry): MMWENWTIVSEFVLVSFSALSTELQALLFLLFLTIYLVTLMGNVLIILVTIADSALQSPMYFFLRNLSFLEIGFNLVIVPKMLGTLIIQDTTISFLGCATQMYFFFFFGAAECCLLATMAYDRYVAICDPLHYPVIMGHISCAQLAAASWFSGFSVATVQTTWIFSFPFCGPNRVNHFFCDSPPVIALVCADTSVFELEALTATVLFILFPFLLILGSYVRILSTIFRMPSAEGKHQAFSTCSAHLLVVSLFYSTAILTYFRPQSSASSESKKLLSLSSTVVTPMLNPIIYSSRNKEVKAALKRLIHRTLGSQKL
# Method in brief: as §1
# OR10A5 (Homo sapiens) = biological target: T4, OR10A5 (Homo sapiens) (UniProt Q9H207)
# T4 sequence (whole entry): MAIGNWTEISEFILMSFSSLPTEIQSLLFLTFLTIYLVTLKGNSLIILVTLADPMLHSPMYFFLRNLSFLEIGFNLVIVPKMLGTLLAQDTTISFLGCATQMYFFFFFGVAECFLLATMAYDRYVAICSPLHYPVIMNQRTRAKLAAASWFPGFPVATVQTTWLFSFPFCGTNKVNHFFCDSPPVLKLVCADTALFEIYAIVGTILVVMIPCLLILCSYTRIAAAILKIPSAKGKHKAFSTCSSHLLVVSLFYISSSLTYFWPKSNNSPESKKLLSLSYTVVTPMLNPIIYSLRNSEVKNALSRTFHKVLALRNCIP
# Method in brief: as §1
# OR10A6 (Homo sapiens) = biological target: T5, OR10A6 (Homo sapiens) (UniProt Q8NH74)
# T5 sequence (whole entry): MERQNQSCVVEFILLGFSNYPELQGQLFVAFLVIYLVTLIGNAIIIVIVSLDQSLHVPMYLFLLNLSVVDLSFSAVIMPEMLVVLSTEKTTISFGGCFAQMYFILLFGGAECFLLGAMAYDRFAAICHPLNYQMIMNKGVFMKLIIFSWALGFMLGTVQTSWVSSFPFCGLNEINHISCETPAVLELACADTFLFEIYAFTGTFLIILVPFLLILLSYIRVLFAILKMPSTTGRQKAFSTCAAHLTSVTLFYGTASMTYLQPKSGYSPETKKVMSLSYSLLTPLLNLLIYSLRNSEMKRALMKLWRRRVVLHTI
# Method in brief: as §1
# OR10A7 (Homo sapiens) = biological target: T6, OR10A7 (Homo sapiens) (UniProt Q8NGE5)
# T6 sequence (whole entry): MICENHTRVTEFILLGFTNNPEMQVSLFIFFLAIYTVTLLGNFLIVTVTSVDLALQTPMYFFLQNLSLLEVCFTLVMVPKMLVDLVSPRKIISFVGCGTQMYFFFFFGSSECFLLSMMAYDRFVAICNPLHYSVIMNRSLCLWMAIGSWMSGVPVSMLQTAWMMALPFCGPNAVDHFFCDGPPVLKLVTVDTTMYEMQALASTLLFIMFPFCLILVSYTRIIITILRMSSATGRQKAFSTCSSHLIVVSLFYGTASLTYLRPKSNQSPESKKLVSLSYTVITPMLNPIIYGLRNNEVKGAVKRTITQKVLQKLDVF
# Method in brief: as §1
# OR10AC1 (Homo sapiens) = OR10AC1 (Homo sapiens) (UniProt Q8NH08)
# Method in brief: as §1
# OR10AD1 (Homo sapiens) = biological target: T7, OR10AD1 (Homo sapiens) (UniProt Q8NGE0)
# T7 sequence (whole entry): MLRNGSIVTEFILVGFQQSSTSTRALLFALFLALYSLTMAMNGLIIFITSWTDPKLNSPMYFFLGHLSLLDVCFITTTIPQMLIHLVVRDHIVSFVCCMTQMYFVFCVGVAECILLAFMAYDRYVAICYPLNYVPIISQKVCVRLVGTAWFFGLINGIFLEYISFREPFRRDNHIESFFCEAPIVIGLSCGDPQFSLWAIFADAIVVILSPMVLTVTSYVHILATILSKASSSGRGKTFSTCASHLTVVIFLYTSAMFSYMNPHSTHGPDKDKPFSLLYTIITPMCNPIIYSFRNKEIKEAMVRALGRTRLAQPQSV
# Method in brief: as §1
# OR10AG1 (Homo sapiens) = biological target: T8, OR10AG1 (Homo sapiens) (UniProt Q8NH19)
# T8 sequence (whole entry): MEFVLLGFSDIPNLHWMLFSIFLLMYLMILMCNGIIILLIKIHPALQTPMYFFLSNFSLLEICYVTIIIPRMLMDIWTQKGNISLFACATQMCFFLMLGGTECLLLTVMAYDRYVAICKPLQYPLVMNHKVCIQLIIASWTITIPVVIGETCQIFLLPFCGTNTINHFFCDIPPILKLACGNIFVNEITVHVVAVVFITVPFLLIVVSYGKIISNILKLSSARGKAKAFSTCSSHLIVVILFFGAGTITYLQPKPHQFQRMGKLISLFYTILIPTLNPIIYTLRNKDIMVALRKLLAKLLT
# Method in brief: as §1
# OR10C1 (Homo sapiens) = biological target: T9, OR10C1 (Homo sapiens) (UniProt Q96KK4)
# T9 sequence (whole entry): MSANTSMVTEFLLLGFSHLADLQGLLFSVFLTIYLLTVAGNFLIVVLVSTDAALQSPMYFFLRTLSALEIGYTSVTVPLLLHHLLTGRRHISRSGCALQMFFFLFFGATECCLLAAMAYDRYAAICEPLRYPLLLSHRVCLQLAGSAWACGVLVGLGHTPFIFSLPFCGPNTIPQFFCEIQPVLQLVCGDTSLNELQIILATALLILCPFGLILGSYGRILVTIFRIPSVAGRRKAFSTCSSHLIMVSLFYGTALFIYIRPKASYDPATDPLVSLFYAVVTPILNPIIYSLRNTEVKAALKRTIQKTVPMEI
# Method in brief: as §1
# Chain of OR10AC1 (Homo sapiens) (Q8NH08 whole entry): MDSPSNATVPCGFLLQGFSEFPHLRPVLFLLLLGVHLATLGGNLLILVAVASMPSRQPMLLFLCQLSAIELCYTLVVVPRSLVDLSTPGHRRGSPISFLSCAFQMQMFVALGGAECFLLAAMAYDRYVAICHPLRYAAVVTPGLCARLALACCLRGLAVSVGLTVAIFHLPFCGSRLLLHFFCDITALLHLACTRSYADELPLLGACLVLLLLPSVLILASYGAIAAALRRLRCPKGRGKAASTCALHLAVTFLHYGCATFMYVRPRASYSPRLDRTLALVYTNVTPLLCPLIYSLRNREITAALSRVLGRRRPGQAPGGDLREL
smiles,measurement,setting,value
CC(=O)c1c(C)c([N+](=O)[O-])c(C(C)(C)C)c([N+](=O)[O-])c1C,odorant receptor agonist call,O5AN1,active
same,odorant receptor agonist call,OR10A2 (Homo sapiens),inactive
same,odorant receptor agonist call,OR10A4 (Homo sapiens),inactive
same,odorant receptor agonist call,OR10A5 (Homo sapiens),inactive
same,odorant receptor agonist call,OR10A6 (Homo sapiens),inactive
same,odorant receptor agonist call,OR10A7 (Homo sapiens),inactive
same,odorant receptor agonist call,OR10AC1 (Homo sapiens),inactive
same,odorant receptor agonist call,OR10AD1 (Homo sapiens),inactive
same,odorant receptor agonist call,OR10AG1 (Homo sapiens),inactive
same,odorant receptor agonist call,OR10C1 (Homo sapiens),inactive
O=C1CCCC=CCCCCCCCCCC1,odorant receptor agonist call,O5AN1,active
CCC(=O)OCC(C)(C)OC(C)C1CCCC(C)(C)C1 (stereo not drawn),odorant receptor agonist call,O5AN1,inactive
O=C1CCCCCCCCCC1,odorant receptor agonist call,O5AN1,inactive
